Records with an inconclusive call do not appear.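 Rule for the calls, unless noted: active = viability increase at or above a cutoff of the median across tested compounds plus 3 SD (cut at about 8.5% in these data, passing the limit was not always enough); inconclusive = some gains above the cutoff, reason not given; inactive = the rest.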
Legend:
[1] = OD615 S. cerevisiae growth inhibition, permissive medium, pilot counter-assay, permissive growth control for S. cerevisiae lifespan shortening project (AID 705;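 active = growth inhibition above 25% in both replicates, a cutoff set 3 SD above the mean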); conditions: OD615, 24 h, at 10 µM, active compounds read high
Procedure, shortened: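 System: Engineered DeaD yeast | Buffer or medium: SC raffinose/galactose permissive medium | Incubation: Cells pre-grown 4 h, then 24 h compound exposure, 30 °C humidified | Measured by: Absorbance (optical density) at 615 nm | Read-out: Reduction in yeast growth (OD615)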

[2] = Restrictive medium S. cerevisiae growth inhibition, OD615, pilot screen of yeast lifespan reduction project, restrictive growth control (AID 706;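 active = growth inhibition above a set limit, 3 SD over mean compound inhibition, in both replicates, cut at about 43% in these data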;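 note: modified DeaD lifespan yeast strain shifted to restrictive glucose medium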); conditions: OD615, 48 h, at 10 µM, active compounds read high
Procedure, shortened: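 Material: modified S. cerevisiae; Medium: glucose-based CSMM-D restrictive medium; Compound dosing: one concentration, 10 µM final, 0.25% DMSO; Incubation: 48 h compound exposure at 30 °C; Measured by: OD615.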

[3] = viability gain of MRP-1-high H69AR cells under doxorubicin, pilot screen, MRP-1 activator project, CellTiter-Glo, duplicate (AID 807); conditions: H69AR viability with doxorubicin, CellTiter-Glo luminescence; at 10 µM; active compounds read high;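 note: compound pretreatment 18-22 h then 72 h combined with doxorubicin; 0% = doxorubicin alone and 100% = vehicle without doxorubicin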
[4] = growth suppression of beta-catenin knockout HCT116, pilot screen, human colon tumor cells (AID 823;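 active = cell viability at or below a set limit in both duplicate runs, the limit being the all-compound median minus 4 SD, cut at about 23% in these data, passing the limit was not always enough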;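 note: 0% = wells killed by 20 µM Hyamine and 100% = untreated DMSO cell wells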); conditions: CellTiter-Glo, 60 h, at 10 µM, active compounds read low
[5] = growth suppression of PTEN-deleted HCT116, pilot screen, cell-based, HCT116 clonal line, CellTiter-Glo (AID 824;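 active = viability at or below 27.92% in each of two runs, the all-compound median minus 4 SD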;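 note: 0% = 20 µM Hyamine control and 100% = vehicle cell control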); conditions: 60 h, at 10 µM, active compounds read low
[6] = inhibitors of the yeast RAM network, pilot screen, dse1pr::URA3 reporter, 5-FOA selection (AID 869;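 active = inhibition over a set limit, the all-compound mean plus 3 SD, in both replicate runs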;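 note: 0% = DMSO wells with no growth and 100% = 10 µM 1-NA-PP1 with full growth; RAM network block rescues cells from 5-FOA so hits raise OD615 growth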); conditions: S. cerevisiae dse1pr::URA3 5-FOA growth, OD615, 2 d; at 10 µM; active compounds read high; strain carries analog-sensitive mutant Cbk1 kinase
[7] = RAM signaling pathway blockade in yeast – S. cerevisiae, Pdr1DBD-CYC8 efflux-inhibited sensitized strain, primary screen (AID 1298;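 active = RAM network inhibition above 8.4% in each of two replicates, 3 SD over the compound average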;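 note: 0% = DMSO untreated cells without growth and 100% = 10 µM 1-NA-PP1 full growth; higher means more yeast growth rescued from 5-FOA killing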); conditions: S. cerevisiae cbk1-as DSE1-URA3 strain, 5-FOA growth OD615, 2 d; at 50 µM; active compounds read high

Cc1ccccc1N1C(=O)C(Cl)=C(N2CCN(c3ccccc3)CC2)C1=O
inactive: growth inhibition [1] -5.42% | growth inhibition [2] -12.1% | viability increase [3] -2.29% | viability [4] 101% | viability [5] 109% | inhibition [6] 0.515% | RAM network inhibition [7] 1.87%

COc1ccccc1N(C(=O)NCc1ccccc1)C1=NCC(C)S1 (configuration not stated)
inactive: growth inhibition [1] -16% | growth inhibition [2] -11.9% | viability increase [3] -3.44% | viability [4] 93.4% | viability [5] 89.2% | inhibition [6] 2.22% | RAM network inhibition [7] 7.42%

CN(C)Cc1cc(C(C)(C)C)c(O)c(C(C)(C)C)c1
inactive: growth inhibition [1] -3.78% | growth inhibition [2] -4.33% | viability increase [3] -2.61% | viability [4] 97.2% | viability [5] 101% | inhibition [6] 0.92% | RAM network inhibition [7] 5.72%

CCOC(=O)C(C)c1nn(C)c(=O)c2ccccc12 (configuration not stated)
inactive: growth inhibition [1] -3.15% | growth inhibition [2] -5.69% | viability increase [3] -2.34% | viability [4] 97.4% | viability [5] 92.7% | inhibition [6] 1.42% | RAM network inhibition [7] 1.72%

Nc1nonc1-n1nncc1-c1ccccc1
inactive: growth inhibition [1] -8.35% | growth inhibition [2] -13.6% | viability increase [3] -1.04% | viability [4] 92.4% | viability [5] 96.7% | inhibition [6] 1.67% | RAM network inhibition [7] 1.25%

CC(C)NS(=O)(=O)c1ccc(CCC(=O)NCc2ccco2)cc1
inactive: growth inhibition [1] -15.3% | growth inhibition [2] -22.4% | viability increase [3] -3.3% | viability [4] 93.1% | viability [5] 97% | inhibition [6] 1.55% | RAM network inhibition [7] -0.53%

Nc1ccc(C(=O)c2ccc3c(c2)OCCO3)cc1N
inactive: growth inhibition [1] 4.75% | growth inhibition [2] 6.96% | viability increase [3] -6.58% | viability [4] 102% | viability [5] 97.5% | inhibition [6] 0.375% | RAM network inhibition [7] 4.41%

CCN1C(=O)NC2C1N(S(C)(=O)=O)CCN2S(C)(=O)=O (configuration not stated)
inactive: growth inhibition [1] -1.72% | growth inhibition [2] 2.34% | viability increase [3] -0.57% | viability [4] 108% | viability [5] 92.1% | inhibition [6] 1.29% | RAM network inhibition [7] 4.02%

CCn1c(=O)cc(OCC(=O)Nc2ccccc2C#N)c2ccccc21
inactive: growth inhibition [1] -22.1% | growth inhibition [2] -8.12% | viability increase [3] -1.86% | viability [4] 95.1% | viability [5] 94.7% | inhibition [6] 2.12% | RAM network inhibition [7] 4.46%

CN(C)S(=O)(=O)c1ccc(C(=O)Nc2ccc(OCC(=O)N3CCOCC3)cc2)cc1
inactive: growth inhibition [1] 0.98% | growth inhibition [2] -1.1% | viability increase [3] -1.5% | viability [4] 97.7% | viability [5] 97.9% | inhibition [6] 2.33% | RAM network inhibition [7] 0.86%

CCOC(=O)C1CCN(C(c2cccs2)c2sc3nc(C)nn3c2O)CC1 (configuration not stated)
inactive: growth inhibition [1] -2.81% | growth inhibition [2] -7.96% | viability increase [3] -0.58% | viability [4] 105% | viability [5] 99.3% | inhibition [6] 0.905% | RAM network inhibition [7] 3.86%

CC(=O)NCCn1c(C)cc2ccccc21
inactive: growth inhibition [1] 2.67% | growth inhibition [2] -0.185% | viability increase [3] -0.52% | viability [4] 95.3% | viability [5] 105% | inhibition [6] 0.97% | RAM network inhibition [7] 0.86%

Cc1ccc(-n2c3c(cc(C(=O)N4CCN(C)CC4)c2=O)C(=O)CC(C)(C)C3)cc1
inactive: growth inhibition [1] -21.9% | growth inhibition [2] -9.49% | viability increase [3] 0.41% | viability [4] 101% | viability [5] 96.6% | inhibition [6] 1.48% | RAM network inhibition [7] 2.1%

CCc1nnc(NC(=O)c2ccc(OC)cc2OC)s1
inactive: growth inhibition [1] 16.6% | growth inhibition [2] 3.21% | viability increase [3] -1.32% | viability [4] 109% | viability [5] 102% | inhibition [6] 1.68% | RAM network inhibition [7] 2.76%

COCCNC(=O)CN1CCOc2ccccc21
inactive: growth inhibition [1] -22.5% | growth inhibition [2] 14.5% | viability increase [3] -4.65% | viability [4] 94.6% | viability [5] 102% | inhibition [6] 0.98% | RAM network inhibition [7] 3.11%

COc1ccc(S(=O)(=O)NCC2CCC(C(=O)N3CCC4(CC3)OCCO4)CC2)cc1 (configuration not stated)
inactive: growth inhibition [1] -5.13% | growth inhibition [2] -3.68% | viability increase [3] -1.38% | viability [4] 94.2% | viability [5] 90.6% | inhibition [6] 0.81% | RAM network inhibition [7] 2.29%

Cc1cc(C)nc(SCC(=O)NCc2ccco2)n1
inactive: growth inhibition [1] 3.65% | growth inhibition [2] 6.47% | viability increase [3] -5.58% | viability [4] 70.6% | viability [5] 78.4% | inhibition [6] -0.38% | RAM network inhibition [7] 2.1%

CC1(C)CC(=O)c2sc(NC(=O)c3ccco3)nc2C1
inactive: growth inhibition [1] -15% | growth inhibition [2] -0.525% | viability increase [3] -2.54% | viability [4] 94.2% | viability [5] 84.1% | inhibition [6] 0.735% | RAM network inhibition [7] 2.58%

CN(C)CCCN1C(=O)c2oc3ccc(F)cc3c(=O)c2C1c1cccnc1 (configuration not stated)
inactive: growth inhibition [1] 4.42% | growth inhibition [2] 7.96% | viability increase [3] -1.1% | viability [4] 107% | viability [5] 98.7% | inhibition [6] 2.9% | RAM network inhibition [7] 2.14%

O=C(NCCN1CCOCC1)c1ccc(CS(=O)(=O)c2c(Cl)cccc2Cl)o1
inactive: growth inhibition [1] -0.145% | growth inhibition [2] 5.92% | viability increase [3] -0.81% | viability [4] 110% | viability [5] 105% | inhibition [6] 0.74% | RAM network inhibition [7] 0.87%

CC(C)Oc1ccc(C2CNC(=O)C2)cc1 (configuration not stated)
inactive: growth inhibition [1] -1.04% | growth inhibition [2] 0.15% | viability increase [3] -0.24% | viability [4] 102% | viability [5] 103% | inhibition [6] 1.04% | RAM network inhibition [7] 0.1%

COc1ccc(Cl)cc1N(CC(=O)N1CCC(C)CC1)S(C)(=O)=O
inactive: growth inhibition [1] 5.7% | growth inhibition [2] 0.85% | viability increase [3] -1.75% | viability [4] 96.6% | viability [5] 92.7% | inhibition [6] 0.155% | RAM network inhibition [7] 1.72%

CC1CCN(c2nc(-c3ccco3)c3c(c2C#N)CC(C)(C)OC3)CC1
inactive: growth inhibition [1] -15% | growth inhibition [2] -3.74% | viability increase [3] -6.85% | viability [4] 90.8% | viability [5] 89.6% | inhibition [6] 0.175% | RAM network inhibition [7] 0.92%

Cc1c(C#N)c2ccccc2n1CC(=O)NCCc1c[nH]c2ccccc12
inactive: growth inhibition [1] -12.2% | growth inhibition [2] 5.17% | viability increase [3] -6.08% | viability [4] 52.7% | viability [5] 64.3% | inhibition [6] 3.73% | RAM network inhibition [7] 8.41%

COc1ccc(OC)c(N(CC(=O)Nc2ccc3c(c2)OCCO3)S(C)(=O)=O)c1
inactive: growth inhibition [1] -6.81% | growth inhibition [2] -3.32% | viability increase [3] -2.52% | viability [4] 92.4% | viability [5] 89.8% | inhibition [6] 0.825% | RAM network inhibition [7] 3.49%

COc1ccc(C2CC(c3ccccc3C)n3nc(N)nc3N2)cc1 (configuration not stated)
inactive: growth inhibition [1] 1.94% | growth inhibition [2] 17.8% | viability increase [3] 0.56% | viability [4] 96.1% | viability [5] 87.6% | inhibition [6] 2.3% | RAM network inhibition [7] 1.89%

CC(=O)Oc1cccc(N2C(=O)C3CC=C(Cl)CC3C2=O)c1 (configuration not stated)
inactive: growth inhibition [1] -5.15% | growth inhibition [2] -22.9% | viability increase [3] -0.7% | viability [4] 89.6% | viability [5] 87.9% | inhibition [6] 2.81% | RAM network inhibition [7] 1.87%

O=C(CSc1nc2c(c(=O)n1-c1ccc(Cl)cc1)SCC2)NCc1ccco1
inactive: growth inhibition [1] -4.73% | growth inhibition [2] -0.115% | viability increase [3] -4.49% | viability [4] 86.2% | viability [5] 89% | inhibition [6] 0.225% | RAM network inhibition [7] 4.2%

CCCNC(=O)C1CC(=O)N(c2ccc(OCC(=O)Nc3cccc(C)c3C)cc2)C1 (configuration not stated)
inactive: growth inhibition [1] -13.4% | growth inhibition [2] -14.8% | viability increase [3] -1.99% | viability [4] 106% | viability [5] 97.7% | inhibition [6] 2.35% | RAM network inhibition [7] 1.01%

COc1ccccc1NC(=O)Cc1noc(CSc2nnc(C)s2)n1
inactive: growth inhibition [1] -3.75% | growth inhibition [2] 0.765% | viability increase [3] -2.11% | viability [4] 97.2% | viability [5] 97.6% | inhibition [6] 0.43% | RAM network inhibition [7] 5.03%

Cc1cc(C)nc(-n2nc(C)cc2NC(=O)CN2CCC(C)CC2)n1
inactive: growth inhibition [1] -0.83% | growth inhibition [2] 21.6% | viability increase [3] -5.27% | viability [4] 75.3% | viability [5] 85.5% | inhibition [6] 1.01% | RAM network inhibition [7] 2.91%

COC(=O)C(C)Sc1nnc(Cc2cc(=O)[nH]c(=O)[nH]2)n1-c1cccc(OC)c1 (configuration not stated)
inactive: growth inhibition [1] -7.95% | growth inhibition [2] -0.1% | viability increase [3] 0.21% | viability [4] 104% | viability [5] 108% | inhibition [6] 2.8% | RAM network inhibition [7] 3%

Cc1cc(N2CCN(C(c3ccccc3)c3ccc(Cl)cc3)CC2)n2ncnc2n1 (configuration not stated)
inactive: growth inhibition [1] -1.52% | growth inhibition [2] 7.98% | viability increase [3] -4.33% | viability [4] 66.1% | viability [5] 63.2% | inhibition [6] 0.13% | RAM network inhibition [7] 3.39%

O=C1CNC(=O)/C1=C\N1CCN(C(c2ccccc2)c2ccccc2)CC1
inactive: growth inhibition [1] 5.72% | growth inhibition [2] 9.98% | viability increase [3] -2.16% | viability [4] 99.2% | viability [5] 101% | inhibition [6] 2.48% | RAM network inhibition [7] 1.6%

CCCc1nnc(NC(=O)CC(=O)OCC)s1
inactive: growth inhibition [1] 6.47% | growth inhibition [2] -8.03% | viability increase [3] -1.07% | viability [4] 97% | viability [5] 93.1% | inhibition [6] 0.96% | RAM network inhibition [7] -0.11%

COC(=O)C1=C(C)n2cnnc2NC1c1ccc(Cl)cc1 (configuration not stated)
inactive: growth inhibition [1] 0.905% | growth inhibition [2] -4.44% | viability increase [3] 0.28% | viability [4] 104% | viability [5] 97.2% | inhibition [6] 1.27% | RAM network inhibition [7] -0.92%

— PubChem BioAssay
